Source: PubChem
NPY2 pot ag = NPY-Y2 potentiators or agonists, primary screen, cell-based | Neuropeptide Y receptor type 2 (Homo sapiens), P49146 | cells expressing NPY-Y2, potentiator/agonist read-out | activation, % at 3.6 µM | 220,000 tested, 0.45% active | AID 1359, 2008; in the data active = activation above about 27%;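 note: cells stimulated with NPY near EC25 plus isoproterenol at EC100; 0% = vehicle plus submaximal agonist and 100% = vehicle plus saturating agonist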
NPY Y2 blocker = NPY-Y2 receptor antagonists, primary screen, cell-based. NPY-Y2 expressing cells, antagonist mode. inhibition, % at 2.7 µM. AID 793, 2007. Neuropeptide Y receptor type 2 (Homo sapiens), P49146. 140,000 tested, 0.99% active; in the data active = inhibition above about 17%;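 note: 0% = vehicle with agonist challenge and 100% = reference antagonist with challenge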
NPY1 pot ag = NPY-Y1 receptor potentiators or agonists, primary screen, cell-based; NPY-Y1 expressing cells, potentiator/agonist activation; 220,000 tested, 0.37% active; activation, % at 3.6 µM; in the data active = activation above about 33%, passing the limit was not always enough;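 note: cells stimulated with NPY at EC10 then isoproterenol at EC100; 0% = low agonist plus stimulus and 100% = saturating agonist plus stimulus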
Target sequence (P25929 whole entry, looked up): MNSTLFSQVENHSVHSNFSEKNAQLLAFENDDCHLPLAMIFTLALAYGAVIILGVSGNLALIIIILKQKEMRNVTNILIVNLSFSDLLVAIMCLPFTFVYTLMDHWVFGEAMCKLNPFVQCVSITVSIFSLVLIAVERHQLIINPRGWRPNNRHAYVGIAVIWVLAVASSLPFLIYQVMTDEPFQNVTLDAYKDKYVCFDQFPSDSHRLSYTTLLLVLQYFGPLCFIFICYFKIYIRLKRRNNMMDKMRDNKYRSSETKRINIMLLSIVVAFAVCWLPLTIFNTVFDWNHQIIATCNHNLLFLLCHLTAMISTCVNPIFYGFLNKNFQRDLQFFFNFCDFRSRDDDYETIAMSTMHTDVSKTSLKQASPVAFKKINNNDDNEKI
NPY-Y1 antag = NPY-Y1 receptor antagonists, primary screen, cell-based; Neuropeptide Y receptor type 1 (Homo sapiens), P25929; HEK293-CNG Y1 cells, membrane potential fluorescence; NPY at EC95, then isoproterenol; inhibition, % at 3.6 µM; 200,000 tested, 1% active; AID 1040, 2008;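 active = inhibition above the campaign mean inhibition of all tested compounds plus 3 SD, cut at about 20% in these data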;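 note: 0% = DMSO wells given NPY plus isoproterenol and 100% = isoproterenol alone without NPY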
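material = HEK293 cells with Y1 receptor plus CNG channel | also added = NPY 25 nM then isoproterenol 1 µM plus Ro 20-1724 25 µM | schedule = dye 3 h, compound 60 min room temperature, stimulation 45 min | measured by = membrane potential fluorescence | benchmarks = high control isoproterenol alone, low control NPY with isoproterenol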
An asterisk follows results filed as active. A selection: hits, their analogues and other compounds. The true share with any hit is near 1.8%.

COC(=O)c1ccc(NCN2C(=O)C3C4CCC(C4)C3C2=O)cc1 (stereo unspecified) was read as NPY2 pot ag 8, NPY1 pot ag -1 and NPY-Y1 antag 4.
For O=C(c1ccc(-c2ccc(Cl)cc2Cl)o1)N1CCOCC1 the results were NPY2 pot ag -2, NPY1 pot ag -1 and NPY-Y1 antag 2.
Screening COc1ccc2c(c1)-c1c(sn(-c3ccc(OC)c(OC)c3)c1=S)C(C)(C)N2 returned NPY2 pot ag 38*, NPY Y2 blocker -3, NPY1 pot ag 53* and NPY-Y1 antag -4.
For O=C(Nc1ccc2c(c1)OCO2)c1cc(-c2cccnc2)nc2ccccc12 the results were NPY2 pot ag -17, NPY1 pot ag -14 and NPY-Y1 antag 7.
For Cc1ccc(C(O)(C(=O)NN(C(=O)c2ccccc2)c2ccccc2)c2ccc(C)cc2)cc1 the results were NPY2 pot ag 3, NPY Y2 blocker 48*, NPY1 pot ag -16 and NPY-Y1 antag 59*.
`CC(=O)c1cc(CC=C(C)C)c(O)cc1O` gave NPY2 pot ag -8, NPY Y2 blocker 1, NPY1 pot ag 6 and NPY-Y1 antag -3.
For N#Cc1nc(COc2ccc(Br)cc2)oc1N1CCCC1 the results were NPY2 pot ag -49, NPY Y2 blocker 22*, NPY1 pot ag -23 and NPY-Y1 antag 27*.
For O=C(Nc1ncc2c(n1)-c1ccccc1CC2)c1cccc(Cl)c1 the results were NPY2 pot ag -31, NPY Y2 blocker 25*, NPY1 pot ag -43 and NPY-Y1 antag 34*.
For Cc1cc(NC(=O)c2cc([N+](=O)[O-])cc([N+](=O)[O-])c2C)no1 the results were NPY2 pot ag 1, NPY1 pot ag 20 and NPY-Y1 antag -1.
Screening CCCCC(=O)Nc1nc2c(OC)cc([N+](=O)[O-])cc2s1 returned NPY2 pot ag 33*, NPY1 pot ag 39* and NPY-Y1 antag -11.
`COc1ccc(/C=C\C(=O)c2c(O)ccc3c(C)cc(=O)oc23)cc1` gave NPY2 pot ag -26, NPY Y2 blocker 10, NPY1 pot ag -32 and NPY-Y1 antag 15.
`N=c1n(CCN2CCOCC2)c2ccccc2n1CC(=O)c1ccc(Cl)c(Cl)c1` gave NPY2 pot ag -5, NPY Y2 blocker 7, NPY1 pot ag -5 and NPY-Y1 antag 16.
Screening CN(C)CCN(C(=O)c1ccc(S(=O)(=O)N(C)c2ccccc2)cc1)c1nc2cc3c(cc2s1)OCCO3 returned NPY2 pot ag 0 and NPY1 pot ag -26.
Screening CC(C)(c1ccccc1)c1ccc(OCC(O)CNC2CCN(Cc3ccccc3)CC2)cc1 (stereo unspecified) returned NPY2 pot ag -8, NPY1 pot ag -25 and NPY-Y1 antag 21*.
Screening COc1ccc(N(C(=O)CCl)C(C(=O)NCCc2ccccc2)c2cccs2)cc1 (stereo unspecified) returned NPY2 pot ag 35*, NPY Y2 blocker 2, NPY1 pot ag 54* and NPY-Y1 antag 0.
O=C1CCCC/C1=C/Nc1cccc(C(F)(F)F)c1 was read as NPY2 pot ag 0, NPY1 pot ag -1 and NPY-Y1 antag 7.
O=C(c1ccccc1C(=O)N1CCN(c2ccccc2F)CC1)N1CCN(c2ccccc2F)CC1 was read as NPY2 pot ag -8, NPY Y2 blocker 7, NPY1 pot ag -17 and NPY-Y1 antag 6.
C#CCNC(=O)/C=C/c1ccc(C)cc1 was read as NPY2 pot ag 3, NPY Y2 blocker 2, NPY1 pot ag -1 and NPY-Y1 antag 5.
O=C(O)CCCNC1=NCCC1 was read as NPY2 pot ag 4, NPY Y2 blocker 4, NPY1 pot ag 16 and NPY-Y1 antag 42*.
Screening O=C(Nc1ccccc1N1CCN(c2ccc(F)cc2)CC1)c1ccccc1 returned NPY2 pot ag -7, NPY Y2 blocker 29*, NPY1 pot ag -6 and NPY-Y1 antag 49*.
`CC(C)(O)C(=O)NN(C(=O)c1ccccc1)c1ccc2ccccc2c1` gave NPY2 pot ag -3, NPY Y2 blocker -1, NPY1 pot ag 14 and NPY-Y1 antag 5.
`CNc1ccc(/C=C2\COc3ccccc3C2=O)cc1[N+](=O)[O-]` gave NPY2 pot ag 2, NPY Y2 blocker -2, NPY1 pot ag 14 and NPY-Y1 antag -3.
Screening CCC(NC(=O)Nc1nnc(C(F)(F)F)s1)(C(F)(F)F)C(F)(F)F returned NPY2 pot ag 25, NPY Y2 blocker 25*, NPY1 pot ag -44 and NPY-Y1 antag 38*.
Cc1nn(-c2ccc(F)cc2)c2sc(C(=O)O)cc12 was read as NPY2 pot ag -26, NPY Y2 blocker 19*, NPY1 pot ag -36 and NPY-Y1 antag 23*.
Screening CN(Cc1ccccc1)Cc1nc2c(c(=O)n(C)c(=O)n2C)n1CCc1ccccc1 returned NPY2 pot ag -7, NPY Y2 blocker 23*, NPY1 pot ag -36 and NPY-Y1 antag 22*.
`Cc1ccc(N2C(=O)c3ccccc3C2C(=O)c2ccc(O)cc2O)cc1` (stereo unspecified) gave NPY2 pot ag 7, NPY Y2 blocker 0, NPY1 pot ag 16 and NPY-Y1 antag 1.
Screening Cc1ccc2[nH]c(=O)c(-c3nc4cc(C)ccn4c3NCc3ccco3)cc2c1 returned NPY2 pot ag 33*, NPY Y2 blocker 7, NPY1 pot ag 31 and NPY-Y1 antag -2.
`O=[N+]([O-])c1ccccc1Nc1c2ccccc2nc2ccccc12` gave NPY2 pot ag 49*, NPY1 pot ag 50* and NPY-Y1 antag -8.
COc1ccccc1N1CCN(S(=O)(=O)c2cccs2)CC1 was read as NPY2 pot ag -3, NPY Y2 blocker 3, NPY1 pot ag 5 and NPY-Y1 antag 2.
`Cc1ccc(CS(=O)(=O)c2ccc(C(=O)N3CCN(c4ccccn4)CC3)cc2[N+](=O)[O-])cc1` gave NPY2 pot ag 8, NPY1 pot ag -9 and NPY-Y1 antag 20*.
Screening CC(C)Cc1nc2oc3c(N4CCN(CCO)CC4)ncnc3c2c2c1CCCC2 returned NPY2 pot ag 3, NPY Y2 blocker 17*, NPY1 pot ag -10 and NPY-Y1 antag 9.
Screening Nc1c(-c2n[nH]c(=S)n2-c2ccc(Cl)cc2Cl)cnn1-c1ccccc1 returned NPY2 pot ag -5 and NPY1 pot ag -36.
`c1ccc(Nc2nc(-c3ccncc3)cs2)cc1` gave NPY2 pot ag 44*, NPY Y2 blocker -11, NPY1 pot ag 58* and NPY-Y1 antag -17.
Screening Cc1c(Cc2c(Cl)cccc2Cl)c(=O)ccn1C(C)c1ccccc1 (stereo unspecified) returned NPY2 pot ag 2, NPY Y2 blocker 22*, NPY1 pot ag -5 and NPY-Y1 antag 20.
`N#C/C(=N\Nc1cccc([N+](=O)[O-])c1)C(=O)c1ccc(Br)cc1` gave NPY2 pot ag 12, NPY1 pot ag -3 and NPY-Y1 antag 5.
CCOC(=O)c1ccc(NC(=O)CCC(CC)C(=O)O)cc1 (stereo unspecified) was read as NPY2 pot ag 15, NPY Y2 blocker 2, NPY1 pot ag 3 and NPY-Y1 antag 0.
`Clc1ccc(-c2cc(COc3ccccc3)on2)cc1` gave NPY2 pot ag 3, NPY1 pot ag -33 and NPY-Y1 antag 10.
